Test results from ChEMBL document CHEMBL3351316, “Scaffold hopping approach on the route to selective tankyrase inhibitors” (Eur J Med Chem, 2014).
Active and inactive are the calls of the source. The calls are words filed in the database; no cut-off is given here.

Legend:
RKO = experiment: Growth inhibition of Wnt-negative human RKO cells at >10 uM; format: functional, cell-based
[1] = molecular target: T1, Protein mono-ADP-ribosyltransferase PARP3 (Homo sapiens) (UniProt Q9Y6F1); experiment: Inhibition of human recombinant PARP3 at 10 uM incubated for 1 hr using NAD+, biotinylated NAD+ and activated DNA by luminescence based assay
T1 sequence (whole entry): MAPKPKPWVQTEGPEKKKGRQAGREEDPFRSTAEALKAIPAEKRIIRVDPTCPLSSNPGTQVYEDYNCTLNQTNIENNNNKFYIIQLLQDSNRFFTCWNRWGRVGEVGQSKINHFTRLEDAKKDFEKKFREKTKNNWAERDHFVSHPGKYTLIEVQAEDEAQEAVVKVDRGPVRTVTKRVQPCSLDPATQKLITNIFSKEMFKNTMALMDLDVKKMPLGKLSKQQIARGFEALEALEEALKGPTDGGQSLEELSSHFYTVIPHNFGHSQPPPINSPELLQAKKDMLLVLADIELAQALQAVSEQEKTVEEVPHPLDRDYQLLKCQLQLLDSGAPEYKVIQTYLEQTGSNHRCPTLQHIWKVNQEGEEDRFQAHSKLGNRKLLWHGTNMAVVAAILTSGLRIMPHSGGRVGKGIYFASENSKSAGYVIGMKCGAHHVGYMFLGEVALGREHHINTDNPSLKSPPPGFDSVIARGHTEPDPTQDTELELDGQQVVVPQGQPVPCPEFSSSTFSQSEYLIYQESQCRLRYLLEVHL
How it was run: (§1)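 Recombinant PARP enzyme reactions were run in duplicate for 1 h at rt on histone-coated plates in Tris·HCl pH 8.0 buffer with NAD+, biotinylated NAD+ and activated DNA. Detection used streptavidin-HRP for 30 min at rt, then a chemiluminescent developer. % inhibition = 100 − % activity, scaled between the no-compound (100%) and no-enzyme (0%) signals.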

[2] = molecular target: T2, Protein mono-ADP-ribosyltransferase PARP11 (Homo sapiens) (UniProt Q9NR21); experiment: Inhibition of human recombinant PARP11 at 10 uM incubated for 1 hr using NAD+, biotinylated NAD+ and activated DNA by luminescence based assay; how it was run: as §1
T2 sequence (whole entry): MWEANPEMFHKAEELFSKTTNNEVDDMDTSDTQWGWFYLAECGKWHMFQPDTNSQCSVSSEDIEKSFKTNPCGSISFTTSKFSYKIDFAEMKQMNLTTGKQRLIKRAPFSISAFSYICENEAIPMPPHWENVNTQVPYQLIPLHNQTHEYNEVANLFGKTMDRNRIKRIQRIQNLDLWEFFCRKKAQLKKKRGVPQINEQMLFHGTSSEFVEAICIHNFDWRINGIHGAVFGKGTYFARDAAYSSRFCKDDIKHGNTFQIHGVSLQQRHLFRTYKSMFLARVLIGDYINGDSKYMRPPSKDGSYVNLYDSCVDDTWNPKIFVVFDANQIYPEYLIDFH

[3] = molecular target: Protein mono-ADP-ribosyltransferase PARP14 (Homo sapiens) (UniProt Q460N5); experiment: Inhibition of human recombinant PARP14 at 10 uM incubated for 1 hr using NAD+, biotinylated NAD+ and activated DNA by luminescence based assay; how it was run: as §1
Sequence of Protein mono-ADP-ribosyltransferase PARP14 (Homo sapiens) (Q460N5 whole entry): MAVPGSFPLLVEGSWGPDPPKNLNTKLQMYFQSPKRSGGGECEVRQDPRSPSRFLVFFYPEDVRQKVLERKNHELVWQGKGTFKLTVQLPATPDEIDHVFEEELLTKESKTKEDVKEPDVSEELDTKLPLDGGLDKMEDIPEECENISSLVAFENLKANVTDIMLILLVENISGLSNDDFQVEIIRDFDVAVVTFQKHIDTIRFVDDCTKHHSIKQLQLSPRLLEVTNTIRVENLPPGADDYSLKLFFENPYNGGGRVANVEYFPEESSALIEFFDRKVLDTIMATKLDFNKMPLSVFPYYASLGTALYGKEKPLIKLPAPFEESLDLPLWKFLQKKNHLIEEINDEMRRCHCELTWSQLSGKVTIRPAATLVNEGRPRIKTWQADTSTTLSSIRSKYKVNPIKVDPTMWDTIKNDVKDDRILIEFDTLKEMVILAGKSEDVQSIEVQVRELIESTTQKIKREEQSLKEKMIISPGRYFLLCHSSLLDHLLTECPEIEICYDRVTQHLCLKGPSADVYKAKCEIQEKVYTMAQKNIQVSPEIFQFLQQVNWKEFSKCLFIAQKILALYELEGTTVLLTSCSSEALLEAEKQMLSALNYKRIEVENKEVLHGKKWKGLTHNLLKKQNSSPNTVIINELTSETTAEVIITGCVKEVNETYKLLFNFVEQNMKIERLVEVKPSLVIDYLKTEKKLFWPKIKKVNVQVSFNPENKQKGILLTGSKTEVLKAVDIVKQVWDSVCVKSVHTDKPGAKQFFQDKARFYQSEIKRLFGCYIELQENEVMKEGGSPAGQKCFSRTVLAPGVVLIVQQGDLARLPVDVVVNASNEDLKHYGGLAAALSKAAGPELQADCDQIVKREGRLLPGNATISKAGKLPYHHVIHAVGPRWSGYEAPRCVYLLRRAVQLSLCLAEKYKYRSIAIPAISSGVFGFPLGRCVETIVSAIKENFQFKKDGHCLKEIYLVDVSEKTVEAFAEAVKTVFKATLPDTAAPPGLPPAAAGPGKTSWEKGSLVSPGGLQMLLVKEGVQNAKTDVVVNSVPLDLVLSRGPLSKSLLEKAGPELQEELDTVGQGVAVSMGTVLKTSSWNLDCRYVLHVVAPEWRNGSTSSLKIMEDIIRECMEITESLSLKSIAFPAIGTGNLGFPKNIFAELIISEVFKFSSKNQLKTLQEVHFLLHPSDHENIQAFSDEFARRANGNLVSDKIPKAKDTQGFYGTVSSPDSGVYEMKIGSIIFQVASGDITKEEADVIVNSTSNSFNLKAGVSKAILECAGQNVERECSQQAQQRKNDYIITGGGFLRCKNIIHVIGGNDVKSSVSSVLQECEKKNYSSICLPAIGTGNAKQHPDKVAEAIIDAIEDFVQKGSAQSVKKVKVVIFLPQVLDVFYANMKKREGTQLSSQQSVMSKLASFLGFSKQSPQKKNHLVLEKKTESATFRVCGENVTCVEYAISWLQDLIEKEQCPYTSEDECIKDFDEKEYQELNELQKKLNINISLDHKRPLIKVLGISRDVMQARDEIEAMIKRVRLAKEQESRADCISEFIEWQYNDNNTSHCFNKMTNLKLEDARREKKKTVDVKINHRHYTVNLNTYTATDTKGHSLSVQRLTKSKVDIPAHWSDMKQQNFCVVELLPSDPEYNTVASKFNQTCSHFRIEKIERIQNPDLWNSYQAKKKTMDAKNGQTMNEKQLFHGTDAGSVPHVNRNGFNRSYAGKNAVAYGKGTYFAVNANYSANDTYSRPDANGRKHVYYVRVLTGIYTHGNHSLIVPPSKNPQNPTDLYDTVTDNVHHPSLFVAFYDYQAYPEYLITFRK

## CC(C)(C)c1ccc(-c2nc3c(sc4ccccc43)c(=O)[nH]2)cc1
RKO
  growth inhibition (GI): Active
[1]
  inhibition: 1%
[2]
  inhibition: 10%
[3]
  inhibition: 0%
